ChEMBL document CHEMBL1132299, “Phosphinic pseudo-tripeptides as potent inhibitors of matrix metalloproteinases: a structure-activity study” (J Med Chem, 1999)

Tests used:
[1] = target: Matrix metalloproteinase-9 (Homo sapiens, UniProt P14780); assay: Binding affinity against matrix metalloprotease-9 (gelatinase-B).
Outline: (§1)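 Full-length human pro-MMP-2, -9 and -8 were expressed in NSO myeloma cells and activated with 4-aminophenylmercuric acetate just before use. Run at 25 °C in 50 mM Tris/HCl pH 6.8, 10 mM CaCl2, with 0.2–5 nM enzyme and 6 µM Mca-Pro-Leu-Gly-Leu-Dpa-Ala-Arg-NH2; fluorescence 340/400 nm, 30 min. Km: MMP-2 49, MMP-9 14, MMP-8 61 µM. Triplicate, five inhibitor levels; Ki by Horovitz–Levitski.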

Interstitial collagenase = target: T1, Interstitial collagenase (Homo sapiens, UniProt P03956); assay: Inhibition of matrix metalloprotease-1
T1 sequence (P03956 whole entry): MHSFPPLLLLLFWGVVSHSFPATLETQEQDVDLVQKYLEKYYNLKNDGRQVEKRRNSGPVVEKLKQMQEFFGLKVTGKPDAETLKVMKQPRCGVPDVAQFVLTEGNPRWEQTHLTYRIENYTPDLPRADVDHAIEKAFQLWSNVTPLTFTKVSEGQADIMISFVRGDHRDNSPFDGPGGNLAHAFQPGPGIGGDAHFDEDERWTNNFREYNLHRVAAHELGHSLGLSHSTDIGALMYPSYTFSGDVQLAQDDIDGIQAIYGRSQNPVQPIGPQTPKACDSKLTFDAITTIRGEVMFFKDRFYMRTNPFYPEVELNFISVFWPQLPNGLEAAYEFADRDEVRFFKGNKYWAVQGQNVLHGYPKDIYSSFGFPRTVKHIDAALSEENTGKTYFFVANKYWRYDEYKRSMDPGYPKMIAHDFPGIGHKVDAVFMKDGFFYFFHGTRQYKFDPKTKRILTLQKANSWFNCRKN
Outline: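 Human full-length pro-MMP-1 was expressed in NSO myeloma cells and activated just before use with trypsin (10 µg/mL, 25 min, 25 °C), then BPTI (100 µg/mL). Assay: 50 mM Tris/HCl pH 6.8, 10 mM CaCl2, 25 °C, 0.2–5 nM enzyme, 6 µM Mca-Pro-Leu-Gly-Leu-Dpa-Ala-Arg-NH2, fluorescence 340/400 nm over 30 min. Km 100 µM. Triplicate inhibition at five concentrations (20–80% range) gave Ki by the Horovitz–Levitski method.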

[2] = target: 72 kDa type IV collagenase (Homo sapiens, UniProt P08253); assay: Binding affinity against matrix metalloprotease-2 (gelatinase-A).; outline: as §1
Matrilysin = target: T2, Matrilysin (Homo sapiens, UniProt P09237); assay: Inhibition of Matrix metalloprotease-7 Matrilysin
T2 sequence (P09237 whole entry): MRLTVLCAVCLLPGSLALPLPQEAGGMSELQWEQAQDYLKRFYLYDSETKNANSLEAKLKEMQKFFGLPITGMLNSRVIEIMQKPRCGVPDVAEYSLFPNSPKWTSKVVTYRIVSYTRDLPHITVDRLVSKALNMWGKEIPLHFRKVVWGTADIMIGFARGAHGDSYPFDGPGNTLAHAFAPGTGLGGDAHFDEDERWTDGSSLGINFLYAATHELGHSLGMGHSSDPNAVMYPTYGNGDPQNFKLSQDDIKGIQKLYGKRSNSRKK
Outline: (§2)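 Catalytic domains of human MMP-14 and MMP-7 were expressed in E. coli BL21 DE3 pLysS. Buffer 50 mM Tris/HCl pH 6.8, 10 mM CaCl2, 25 °C; 0.2–5 nM enzyme; 6 µM Mca-Pro-Leu-Gly-Leu-Dpa-Ala-Arg-NH2 read by fluorescence (ex 340, em 400 nm) for 30 min. Km: MMP-14 21, MMP-7 67 µM. Five inhibitor concentrations in triplicate; Ki by Horovitz–Levitski method.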

[3] = target: Matrix metalloproteinase-14 (Homo sapiens, UniProt P50281); assay: Binding affinity against matrix metalloprotease-14 MTI-MMP.; outline: as §2
Stromelysin-3 = target: T3, Stromelysin-3 (Mus musculus, UniProt Q02853); assay: Binding affinity against matrix metalloprotease-11.
T3 sequence (Q02853 whole entry): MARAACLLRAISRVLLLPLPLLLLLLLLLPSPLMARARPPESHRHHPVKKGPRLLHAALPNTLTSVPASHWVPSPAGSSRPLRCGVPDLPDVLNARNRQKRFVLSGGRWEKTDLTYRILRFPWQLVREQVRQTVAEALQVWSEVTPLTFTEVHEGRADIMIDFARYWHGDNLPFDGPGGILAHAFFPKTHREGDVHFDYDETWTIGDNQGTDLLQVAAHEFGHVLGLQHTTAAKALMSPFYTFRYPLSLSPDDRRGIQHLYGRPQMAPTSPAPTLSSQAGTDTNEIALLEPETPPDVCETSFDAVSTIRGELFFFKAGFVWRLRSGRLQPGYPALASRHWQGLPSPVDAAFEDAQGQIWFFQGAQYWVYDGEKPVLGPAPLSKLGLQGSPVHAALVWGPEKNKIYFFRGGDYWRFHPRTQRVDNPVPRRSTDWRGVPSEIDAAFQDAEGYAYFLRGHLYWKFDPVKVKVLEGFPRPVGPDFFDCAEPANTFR
Outline: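 Mouse MMP-11 catalytic domain from E. coli BL21 DE3 pLysS, assayed in stirred quartz cuvettes in 50 mM Tris/HCl pH 6.8, 10 mM CaCl2 at 25 °C. Substrate was Mca-Pro-Leu-Ala-Cys(OMeBn)-Trp-Ala-Arg-Dpa-NH2 (Km 0.2 µM), with fluorescence read-out. Percent inhibition was measured in triplicate at five concentrations (20–80% range), and Ki was derived by the Horovitz–Levitski method.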

Neutrophil collagenase = Neutrophil collagenase (Homo sapiens, UniProt P22894); assay: Inhibition of matrix metalloprotease-8; outline: as §1
Sequence of Neutrophil collagenase (P22894 whole entry): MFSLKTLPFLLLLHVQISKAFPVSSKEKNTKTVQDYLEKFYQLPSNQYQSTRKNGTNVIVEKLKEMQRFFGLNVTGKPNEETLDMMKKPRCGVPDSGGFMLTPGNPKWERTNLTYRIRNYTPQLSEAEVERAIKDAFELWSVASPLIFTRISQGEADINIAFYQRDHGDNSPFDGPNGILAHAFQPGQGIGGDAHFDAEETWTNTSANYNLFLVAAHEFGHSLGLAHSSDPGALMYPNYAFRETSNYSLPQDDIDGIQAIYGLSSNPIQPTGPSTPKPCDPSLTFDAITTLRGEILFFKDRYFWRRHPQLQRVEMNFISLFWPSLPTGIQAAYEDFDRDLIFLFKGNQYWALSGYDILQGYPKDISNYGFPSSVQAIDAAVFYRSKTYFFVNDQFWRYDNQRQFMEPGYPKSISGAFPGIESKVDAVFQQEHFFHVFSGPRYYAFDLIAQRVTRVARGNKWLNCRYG

Sequence of Matrix metalloproteinase-9 (P14780 whole entry): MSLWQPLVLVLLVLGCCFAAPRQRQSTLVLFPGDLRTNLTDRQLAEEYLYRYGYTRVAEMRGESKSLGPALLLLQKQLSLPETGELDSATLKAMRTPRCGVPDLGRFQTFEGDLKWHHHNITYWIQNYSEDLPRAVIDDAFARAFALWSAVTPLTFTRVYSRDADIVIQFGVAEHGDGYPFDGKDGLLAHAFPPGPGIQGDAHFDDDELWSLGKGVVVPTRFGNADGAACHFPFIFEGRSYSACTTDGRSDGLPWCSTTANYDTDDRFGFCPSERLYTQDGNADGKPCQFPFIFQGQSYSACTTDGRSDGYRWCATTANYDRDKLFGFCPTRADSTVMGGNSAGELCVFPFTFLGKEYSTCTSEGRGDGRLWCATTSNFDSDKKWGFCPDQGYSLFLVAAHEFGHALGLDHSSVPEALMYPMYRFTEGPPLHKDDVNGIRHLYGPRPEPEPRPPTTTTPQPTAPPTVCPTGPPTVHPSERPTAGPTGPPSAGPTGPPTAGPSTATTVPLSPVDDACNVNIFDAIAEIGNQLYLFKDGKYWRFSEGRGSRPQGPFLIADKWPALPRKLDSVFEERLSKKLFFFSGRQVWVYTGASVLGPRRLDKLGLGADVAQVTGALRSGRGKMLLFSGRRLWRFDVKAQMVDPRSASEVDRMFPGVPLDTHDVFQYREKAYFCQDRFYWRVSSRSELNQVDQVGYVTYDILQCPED
Sequence of 72 kDa type IV collagenase (P08253 whole entry): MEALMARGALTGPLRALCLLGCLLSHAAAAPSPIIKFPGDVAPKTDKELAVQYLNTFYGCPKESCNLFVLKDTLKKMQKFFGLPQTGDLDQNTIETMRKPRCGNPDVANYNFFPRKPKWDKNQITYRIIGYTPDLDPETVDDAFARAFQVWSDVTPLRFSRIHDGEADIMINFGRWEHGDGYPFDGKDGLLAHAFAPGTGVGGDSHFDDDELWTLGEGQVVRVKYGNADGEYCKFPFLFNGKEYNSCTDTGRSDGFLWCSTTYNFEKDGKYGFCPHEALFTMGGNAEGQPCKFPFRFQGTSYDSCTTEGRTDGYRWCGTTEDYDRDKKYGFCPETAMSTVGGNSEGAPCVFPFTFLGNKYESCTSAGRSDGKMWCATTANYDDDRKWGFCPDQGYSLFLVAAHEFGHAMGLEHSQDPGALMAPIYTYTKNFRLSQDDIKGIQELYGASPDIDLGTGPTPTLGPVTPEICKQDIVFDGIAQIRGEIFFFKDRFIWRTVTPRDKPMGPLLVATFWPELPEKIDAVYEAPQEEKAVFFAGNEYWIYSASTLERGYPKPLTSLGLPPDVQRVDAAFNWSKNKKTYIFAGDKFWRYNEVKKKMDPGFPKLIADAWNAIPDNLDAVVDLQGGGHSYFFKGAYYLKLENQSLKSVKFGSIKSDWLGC

Ki [1]: 13 nM | Ki (Interstitial collagenase): 340 nM | Ki [2]: 19 nM | Ki (Matrilysin): 370 nM | Ki [3]: 60 nM | Ki (Stromelysin-3): 4.2 nM | Ki (Neutrophil collagenase): 5 nM
SMILES: NC(=O)C(Cc1c[nH]c2ccccc12)NC(=O)C(CCCc1ccccc1)CP(=O)(O)C(Cc1ccccc1)NC(=O)c1ccc2ccccc2n1 (configuration not stated)
